In ChEMBL document CHEMBL1158528, “Synthesis of structurally simplified analogues of aplidinone A, a pro-apoptotic marine thiazinoquinone” (Bioorg Med Chem, 2010) one finds IC50 and Activity data, which are given here for 7 molecules.

The source made the active and inactive calls. The calls are words filed in the database; no cut-off is given here.

The test system of test [1] is Jurkat. Nature of the test: Cytotoxicity against human Jurkat cells after 24 hrs by PI staining based flow cytometry. The test is classed as functional, cell-based. In a few lines: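 Jurkat cells (10^6) were exposed to increasing concentrations for 24 h, then stained with propidium iodide (10 µg/mL in PBS) for 1 min at room temperature. Membrane-compromised cells were counted immediately by flow cytometry with 488 nm excitation.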
Background: Flow cytometry measures light scatter and fluorescence of single cells or particles in a stream.

Test [2] relates to Jurkat. Nature of the test: Cell cycle arrest in human Jurkat cells assessed as increase in apoptotic cells after 24 hrs by flow cytometry. The test is classed as functional, cell-based. In a few lines:
(§1)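 Jurkat cells in RPMI 1640 with 10% FBS, 2 mM glutamine and antibiotics, at 37 °C and 5% CO2, were treated for 24 h. Cells were fixed in 70% ethanol for 24 h at 4 °C, washed with PBS containing 4% glucose, and digested with RNase A (50 U/mL) plus PI staining for 1 h at RT. The subdiploid (sub-G0/G1) fraction was measured by flow cytometry.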

Test [3] relates to Jurkat 5.1 (human). The test is described as follows: Inhibition of TNF-alpha-induced NF-kappaB activation in human Jurkat 5.1 cells by luciferase assay relative to control.
Test [4] has as its system AGS. The test is described as follows: Cytotoxicity against human AGS cells after 48 hrs by calcein-AM assay. The class given is functional, cell-based. The gist of the method: (§2)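 Adherent lines were grown in DMEM with 10% heat-inactivated FBS, 2 mM glutamine, penicillin and streptomycin, seeded at 10^4 cells/well, and exposed to increasing concentrations for 48 h. DMSO stocks were diluted in medium, with final DMSO ≤1%. Calcein-AM (1 µM final) was added for 60 min, stopped on ice, and cells were washed twice with cold HBSS. Fluorescence was read at 485/535 nm to derive IC50.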

A short description of test [5]: Cytotoxicity against human 293T cells after 48 hrs by calcein-AM assay. The settings on record: HEK-293T. The class given is cell-based. The gist of the method: as §2
In test [6] the test system is HCT-116. The test is described as follows: Cytotoxicity against human HCT116 cells after 48 hrs by calcein-AM assay. The test is classed as functional, cell-based. The settings on record: HCT-116, 48 h. In a few lines: as §2
Test [7] relates to A549. The test is described as follows: Cytotoxicity against human A549 cells after 48 hrs by calcein-AM assay. The settings on record: A549, 48 h. The test is classed as functional, cell-based. In a few lines: as §2
Test [8] has as its system HeLa. Nature of the test: Cytotoxicity against human HeLa cells after 48 hrs by calcein-AM assay. The test is classed as functional, cell-based. In a few lines: as §2
For test [9], the system named is Jurkat. Nature of the test: Cell cycle arrest in human Jurkat cells assessed as apoptotic cells at 25 uM after 24 hrs by flow cytometry. The test is classed as functional. In a few lines:
as §1

Test [10] concerns Jurkat. The test is described as follows: Cell cycle arrest in human Jurkat cells assessed as apoptotic cells at 10 uM after 24 hrs by flow cytometry. The test is classed as functional. The gist of the method:
as §1

The IC50 is the concentration needed to halve the response being measured. Turning to `CCCCCCCCCCCCCCC1=C(OC)C(=O)C2=C(NCCS2(=O)=O)C1=O`, the IC50 in test [1] is over 50 µM.
`CCC1=C(OC)C(=O)C2=C(NCCS2(=O)=O)C1=O`: the outcome in test [2] was Active. The IC50 in test [1] is over 50 µM. Also, the outcome in test [3] was inactive.
For `CCCCCCCCC1=C(OC)C(=O)C2=C(NCCS2(=O)=O)C1=O`, the outcome in test [2] was Active. Moreover, in [1], the IC50 is over 50 µM.
`COC1=C(C/C=C(\C)CCC=C(C)C)C(=O)C2=C(C1=O)S(=O)(=O)CCN2` [APLIDINONE A]: the IC50 in test [1] was 44.5 µM.
On to `CCCCCCCCCCCCCCC1=C(OC)C(=O)C2=C(C1=O)S(=O)(=O)CCN2`, for which the IC50 in [4] was 45 µM; in test [1] it was over 50 µM; in [5], 47.9 µM; in test [6], 44.8 µM; in test [7] it was 50.8 µM; in [8], 47.9 µM.
As to `CCCCCCCCC1=C(OC)C(=O)C2=C(C1=O)S(=O)(=O)CCN2`, the Activity in [9] came out at 45%; in test [10] it was 26.5%. Also, the 50% inhibitory concentration (IC50) is 7.2 µM in test [4]; 20.7 µM in [1]; 8.7 µM in test [5]; 14.1 µM in test [6]; 13 µM in test [7]; 24.8 µM in test [8]. In addition, the result in test [3] was Active.
For `CCC1=C(OC)C(=O)C2=C(C1=O)S(=O)(=O)CCN2`, the Activity in test [9] turned out to be 9.6%. In test [2], the outcome was Active. For the same molecule, the IC50 in test [4] was over 50 µM; in test [1], over 50 µM; in [5] it was 32.6 µM; in [6], over 50 µM; in [7], over 50 µM; in test [8], over 50 µM.
